High-throughput results as filed in PubChem BioAssay.
Lipid droplet – modulators of hepatic lipid droplet formation; AML12 mouse hepatocytes, oleate lipid droplets, BODIPY imaging; 240,000 compounds, 0.4% hits; inhibition, % at 6.5 µM; AID 1656;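 active = lipid droplet intensity inhibited by at least 50%, with more than 500 cells counted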
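material = mouse AML12 hepatocyte cell line, fixed after treatment | also added = 100 µM oleic acid challenge | doses = compound at 6.5 µM only | schedule = overnight exposure | technique = Image-based BODIPY and DAPI two-channel analysis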
NS3 helicase inh – blocks Hepatitis C virus NS3 helicase unwinding. inhibition, % at 10.9 µM. NS3 helicase DNA unwinding, Cy5 molecular beacon fluorescence. 290,000 compounds, 0.56% hits;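 active = inhibition above the mean of all tested compounds plus 3 SD, set per campaign, cut at about 35% in these data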
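test system = hepatitis C virus NS3 helicase domain fragment enzyme | reagent = annealed dual-labelled DNA beacon duplex, ATP-started | times = 1 h at 25 °C | detection = Cy5 fluorescence, 0 and 60 min reads | read-out basis = percent inhibition from t60/t0 fluorescence ratio | control set = DMSO and thioflavine S | replication = one well per compound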
HSF1 activator – increases HSF-1 driven luciferase reporter signal. AID 504408. activation, % at 9 µM. NIH3T3-HGL HSF-1 luciferase reporter, MG132, 8 h; 100% = twice DMSO control signal. 300,000 compounds, 1.7% hits;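 active = mean replicate activation of at least 50% with a set share of replicates each reaching 50%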
HSP90 refold inh – blocks HSP90-mediated luciferase refolding in reticulocyte lysate; AID 1789; 290,000 compounds, 0.91% hits; Rabbit reticulocyte lysate, luciferase refolding luminescence, 3 h; inhibition, % at 5.6 µM;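 active = inhibition above the screen-wide mean plus 3 SD, computed separately per campaign, cut at about 16% in these data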;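 also: inhibitors lower the luminescence because luciferase stays unfolded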
HSF1 inh – HSF1 inhibition; 300,000 compounds, 0.77% hits; NIH3T3-HGL HSE-luciferase, MG132-induced, luminescence 8 h; stronger effect = lower value; activity change, negative = inhibition, % at 7.5 µM (by protocol);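 active = more than half of replicate wells show activity change below -50%, luminescence cut by over half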;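 also: luciferase reports HSF-1 transcriptional activity via heat shock element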
Large screens that a line does not name were inactive. Sampled rows, rich in hits. Any-hit rate of the full collection: about 3.8%.

Cc1cccc(N2CCN(S(=O)(=O)c3c(C)noc3/C=C/N(C)C)CC2)c1C	none
COc1ccc(CNC(=O)C2CCN(C(=O)[C@@H]3Cc4ccccc4CN3)CC2)cc1	none
CCOC(=O)c1c(N)sc2c(O)c(Br)ccc12	HSF1 inh -94 (no result: Lipid droplet)
COc1ccccc1NC(=O)N1CCCC1C(=O)NCCc1ccccc1 (stereo not drawn)	none
Nc1nc(Nc2cccc(F)c2)nc2ccccc12	HSF1 activator 55.5 (no result: Lipid droplet)
CC1CCN(CCCNC(=O)c2ccc3c(=O)n(Cc4ccc(Cl)cc4)c(=S)[nH]c3c2)CC1	HSF1 activator 79
O=C(CCCO)c1ccc2c(c1)OCCO2	HSF1 inh -60
N/C(Cc1ccc(Cl)cc1Cl)=N\OC(=O)c1ccccc1F	HSF1 activator 68
COc1ccc(CC(=O)Nc2cccc(C(=O)Nc3cccc(C)c3)c2)cc1	none
CCC(=O)N(CCC(c1ccco1)c1ccccc1OC)Cc1cccs1 (stereo not drawn)	HSF1 inh -75
N#CCOC(=O)[C@H](Cc1c[nH]c2ccccc12)NS(=O)(=O)c1ccc(Cl)cc1	none (no result: Lipid droplet)
Cn1cc(CNC(=O)c2sc3cccc(Cl)c3c2Cl)cn1	HSF1 activator 90
O=C(NC(=S)Nc1ccc(N2CCOCC2)c(Cl)c1)c1cccs1	none
Cc1nc2ccc(S(=O)(=O)NC(C(=O)NCc3cccs3)C(C)C)cc2s1 (stereo not drawn)	HSF1 inh -81
CC(NC(=O)CSc1cccc(C(F)(F)F)c1)c1ccccc1 (stereo not drawn)	none
CCN(CC)c1ccc(C(=C2C=CC(=[N+](CC)CC)C=C2)c2ccccc2)cc1	HSF1 activator 94.5, HSF1 inh 94.5 (no result: Lipid droplet, NS3 helicase inh, HSP90 refold inh)
COc1ccccc1NC(=O)N(Cc1ccco1)Cc1cc2ccc(C)c(C)c2[nH]c1=O	HSF1 activator 108 (no result: Lipid droplet)
COC(=O)C1C2C=CC3(CN(C(C)c4ccc(OC)cc4)C(=O)C13)O2 (stereo not drawn)	none
COc1ccc(NS(=O)(=O)c2cc(NC(=O)c3cccc(OCc4c(C)noc4C)c3)ccc2OC)cc1	HSF1 activator 57.0
CC1CN(C(=O)CCC(=O)NCc2ccccc2)c2cc(Cl)ccc2O1 (stereo not drawn)	HSP90 refold inh 67
COc1cc(C)cc2oc(=O)c(CC(=O)N3CCN(C(=O)C4COc5ccccc5O4)CC3)c(C)c12 (stereo not drawn)	none
O=C(COC(=O)c1ccccc1-n1cnnn1)c1ccc(F)cc1	HSF1 inh -53 (no result: Lipid droplet, NS3 helicase inh, HSP90 refold inh)
Cc1cccnc1NC(=O)c1ccc(Cl)c(S(=O)(=O)N2CCCCCC2)c1	none
CCN(CC)c1ccc(/C=N/NC(=O)c2ccccn2)cc1	none
CCOC(=O)c1[nH]c(C)c(C(=O)Nc2ccc(F)cc2)c1C	HSF1 activator 57 (no result: Lipid droplet)
Cc1cc(S(=O)(=O)Nc2noc3ccccc23)ccc1F	none
COc1cc(C2CC(c3cccnc3)=NN2c2ccc(F)cc2)cc(OC)c1OC (stereo not drawn)	HSF1 activator 65
Cc1cc(Cl)ccc1OCC(=O)Nc1nc(-c2cccnc2)cs1	HSF1 inh -59.6
CCC(C)[C@H](NC(=O)N1CCCCCC1)C(=O)O (stereo partly drawn)	none
O=C(N/N=C/c1cccnc1)c1ccc2c(c1)OCO2	HSF1 inh -59
O=C(CN1C(=O)/C(=C/c2ccco2)SC1=S)NC1CCS(=O)(=O)C1 (stereo not drawn)	none
CCOc1ccc(NC(=S)Nc2ccc(C)c([N+](=O)[O-])c2)cc1	HSP90 refold inh 16.9
O=C(C1CCCCC1)N1CCN(S(=O)(=O)c2cccc([N+](=O)[O-])c2)CC1	none
NC(=O)c1cc(C(=O)c2ccccc2Cl)c[nH]1	none
COc1ccc(CNC(=O)C(c2ccc(C)o2)N(C(=O)c2snc(C(N)=O)c2N)c2ccccc2OC)cc1 (stereo not drawn)	HSF1 activator 58
CCCS(=O)(=O)c1nc(S(=O)(=O)c2ccc(C)cc2)c(N2CCc3ccccc3C2)s1	HSF1 activator 54
Cn1c(CCN2CCCCC2)nc2cc(NC(=O)Nc3ccccc3)ccc21	HSF1 activator 58 (no result: Lipid droplet)
Clc1ccccc1N1CCN(c2ncnc3nc[nH]c23)CC1	HSP90 refold inh 58
CCOC(=O)c1[nH]c(C)c(C(=O)NCCC2=CCCCC2)c1C	HSF1 activator 61 (no result: Lipid droplet)
COc1ccc(CN2CCNC(=O)C2CC(=O)NC2CC(C)(C)CC(C)(C)C2)cc1OC (stereo not drawn)	HSF1 inh -70
O=c1[nH]c(CSc2ccccn2)nc2ccccc12	HSF1 activator 75
COc1ccc(-c2nnc3ccc(SCC(=O)NCC4CCCO4)nn23)cc1 (stereo not drawn)	HSF1 activator 95
Cc1ccc(C)c(OCC(=O)O/N=C(\N)c2ccccn2)c1	none (no result: Lipid droplet)
O=C(Nc1ccc2ccccc2c1)c1cc(F)c(F)cc1Cl	HSF1 activator 59
CCc1nnc(NC(=O)CCC(=O)N2CCN(Cc3ccc(OC)c(F)c3)CC2)s1	none
COc1ccc(Cn2c(=O)[nH]c3cc(C(=O)NCCc4ccc(S(N)(=O)=O)cc4)ccc3c2=O)cc1	none
COc1ccc(-c2nc3ccccc3c(=O)[nH]2)cc1	none
O=C(CCc1nc2ccccc2c(=O)[nH]1)NCC(=O)Nc1ccc(F)c(F)c1	none (no result: Lipid droplet, NS3 helicase inh, HSP90 refold inh)
Cc1ccc(C(=O)c2coc3ccc(O)c(Cl)c23)cc1	none
Cc1cccc(C(=O)Nc2ccc3ccccc3c2)c1	HSF1 activator 66
CCOC(=O)c1c(NC(C)=O)sc2c(O)c(CN3CCN(CC)CC3)ccc12	HSF1 activator 112 (no result: Lipid droplet)
CC(=O)OC(C)C(=O)NS(=O)(=O)c1ccc(C)cc1 (stereo not drawn)	HSF1 activator 71
COc1ccc(OC)c(NC(=S)N2c3ccccc3CC2C)c1 (stereo not drawn)	none
Cc1cccc2cc(CNCc3ccccc3)c(Cl)nc12	none
O=[N+]([O-])/C(C(Cl)=C(Cl)Cl)=C1\Nc2ccccc2O1	none
COc1cc(OC)c(OC)cc1/C=N/Nc1nc2ccccc2[nH]1	HSF1 activator 267
Cc1ccc(-c2cc(C(=O)N3CCN(C(=O)c4ccco4)CC3)[nH]n2)cc1C	none
Cc1csc2nc(CSc3ccc(Cl)cc3)cn12	HSF1 activator 67.5
Cc1ccc(NC(=O)N2CCCC2C(=O)Nc2c(C)cc(C)cc2C)cc1 (stereo not drawn)	HSF1 activator 57
CC(C)CC(NS(=O)(=O)c1ccccc1)C(=O)O (stereo not drawn)	none
COC(=O)CSc1ncnc2c1sc1nc3c(cc12)COC(C)(C)C3	none
CCCn1c(NC(=O)c2ccccc2)nc2ccccc21	none
CCCCCOC(=O)c1[nH]c2c(c1C)C(=O)C(C(=O)OC)C(C)C2 (stereo not drawn)	HSF1 activator 76
Cc1ccc(S(=O)(=O)NCC(=O)N(CC2CCCO2)C(C(=O)NCC2CCCO2)C(C)C)cc1 (stereo not drawn)	none
CC1=NOC(=O)/C1=C\c1ccc(-c2ccc(Cl)cc2Cl)o1	NS3 helicase inh 36.8 (no result: Lipid droplet)
Cc1cc(C)c2sc(NC(=O)c3ccc([N+](=O)[O-])o3)nc2c1	HSF1 activator 77
